Screening data (PubChem)
Most compounds without a hit are left out; they make up all but 2.3% or so of the library.
FN deposit inh: fibronectin deposition inhibition; AH1F fibroblasts, Alexa488-fibronectin deposition fluorescence, overnight; inhibition, % at 12.6 µM; 0.086% of 350,000 active; AID 743247;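 active means mean inhibition across replicates of 30% or more, regardless of how many single replicates reach that level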;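 further: positive control wells lacked labelled fibronectin entirely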
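Test system: AH1F fibroblast monolayer depositing Alexa488-labelled fibronectin into matrix. Input: 10000 cells per well. Technique: fluorescence, ex 485 nm, em 525 nm. Buffer or medium: DMEM plus 2% serum, read in PBS. Timing: 1 h cell adhesion before compound, then overnight fibronectin incubation. Compound: single dose, pinned. Read-out basis: inhibition from reduced deposited-fibronectin fluorescence.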
PAX8 inh HTS: inhibitors of PAX8 transcriptional activity in RMG-I cells. RMG-I TPO-luciferase reporter, SteadyGlo, 24 h. inhibition, % at 12.6 µM. 1.2% of 360,000 active;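 active means mean replicate inhibition at least 60% with every replicate also reaching 60%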;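 further: luciferase light reporting Pax8 driven TPO promoter activity; plate controls were median of neutral control wells for no effect and mitoxantrone controls for full effect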
F508del corr: CFTR F508del correction in bronchial cells. CFBE cells, YFP halide quenching; stimulated with forskolin plus potentiator P3; % fluorescence drop versus neutral controls. activity (quench increase), % at 7.58 µM. 0.36% of 350,000 active;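 active means mean added fluorescence quench of at least 8% versus neutral control, with both replicates also reaching 8%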;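 further: cells transiently co-express mutant CFTR-F508del with the halide-sensitive YFP; corrector assay measuring rescue of mutant channel to the surface after 24 h compound exposure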
Env fusion inh: blocks HIV Env-driven cell-cell fusion; HeLa-JRFL Env/CEM21 cell fusion, luciferase; inhibition, % at 12.3 µM; 1.1% of 360,000 active; AID 651610;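 active means mean replicate inhibition score of at least 50 and every replicate individually at or above 50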;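 further: 0% = plate neutral controls and 100% = maraviroc near 300 nM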
PGC1a acetyl inh: lowers PGC1a acetylation signal in U2OS cells | 0.17% of 350,000 active | AlphaScreen anti-acetyl-lysine; with virally co-expressed GCN5 acetyltransferase | inhibition, % at 15.6 µM;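 active means every replicate shows inhibition of at least 40%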;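 further: 0% = neutral control wells and 100% = positive control wells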
EWS-Fli block: EWS/Fli transcriptional activity inhibition; inhibition, % at 12.6 µM; A673 NR0B1-luciferase reporter, viability-normalised; 0.67% of 350,000 active; AID 651661;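 active means mean inhibition of at least 50% after viability correction, with every replicate also passing that limit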;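 further: firefly luciferase signal divided by Alamar Blue viability fluorescence both relative to DMSO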
* hit, by the source's call; ? = inconclusive; / = no result shown; [ ] = another dose, or the depositor's remark.

SMILES	FN deposit inh	PAX8 inh HTS	F508del corr	Env fusion inh	PGC1a acetyl inh	EWS-Fli block
O=C(C[C@@H]1C[C@@H]2c3cc(NC(=O)C4CCC4)ccc3O[C@@H]2[C@@H](CO)O1)NCc1ccc2c(c1)OCO2	11.9	11.7	-2.9	78.5*[16.7 µM]	3.0	-0.9
Cc1ccc(-c2ccc(C3[C@@H]4CN(S(=O)(=O)c5cccc(C)c5)C[C@H]3N4)cc2)cc1 (stereo partly specified)	/	18.2	-3.7	/	-8.3	-4.2
COc1ccc(NC(=O)C2CCN(c3nc(C)cc(C)n3)CC2)cc1	-3.0	6.6	/	-60.1	12.6	/
CC(C)CC#Cc1ccc2c(c1)O[C@H](CN(C)C(=O)c1cccc(F)c1)[C@@H](C)CN([C@H](C)CO)S2(=O)=O	-2.8	/	-1.5	-18.0[16.7 µM]	1.2	13.6
O=C(Nc1ccc(CN2CCOCC2)cc1)c1cc2ccccn2n1	1.1	8.9	-1.4	20.7	0.5	56.0*
C[C@@H]1CN([C@@H](C)CO)C(=O)c2cc(C#Cc3ccncc3)cnc2O[C@H]1CN(C)C(=O)c1ccccc1F	0.0	21.5	2.3	7.5[16.7 µM]	31.1	-2.1
Cc1ccc(C(=O)O/N=C(\N)c2ccccn2)c(C)c1	-2.8	/	-4.9	/	/	77.2*
COc1ccccc1C#Cc1ccc2c(c1)[C@H]1[C@H](CCN1S(=O)(=O)c1cccc(C)c1)[C@@H](CO)N2	2.6	25.7	-1.2	/	20.6	/
CCOCCOC(=O)COC(=O)c1ccccc1NC(=O)c1ccccc1	/	-17.1	11.0*	6.8	/	2.9
COc1ccccc1-c1c(-c2ccc(O)cc2O)n[nH]c1C(F)(F)F	-1.7	14.1	1.7	92.5*	14.1	7.9
Cc1nnc(N2CCCC(C(=O)NCc3ccc(OC(C)C)cc3)C2)c2nn(-c3ccccc3)c(C)c12 (stereo unspecified)	-2.6	73.1*	2.1	14.2	-16.3	/
CC(=O)N(C)C[C@H]1Oc2c(NC(=O)NC(C)C)cccc2C(=O)N(C)C[C@@H]1C	-5.4	/	/	/	/	/
Cc1ccc(-c2ccc(C3[C@@H]4CN(S(=O)(=O)c5ccc(C)cc5)C[C@H]3N4)cc2)cc1 (stereo partly specified)	-2.8	73.2*	-4.6	/	-18.7	8.1
O=C1C=CN(C2OC(CO)C(O)C2O)C(=O)C1 (stereo unspecified)	/	-4.7	9.7*	65.3*	/	-9.0
CN(C[C@H](Cc1ccccc1)N(C[C@H](CC1CCCCC1)N(CCc1ccccc1)N=O)N=O)N=O	8.3	-15.9	-0.1	67.3*	/	5.7
O=C(NC1CCCC1)C(c1ccccc1)n1c(-c2cccs2)nc2ccccc21 (stereo unspecified)	3.1	-11.9	1.5	29.6	/	-7.4
C[C@@H]1CN([C@@H](C)CO)C(=O)Cc2cc(NC(=O)Nc3ccc(F)cc3)ccc2O[C@H]1CN(C)CC1CCCCC1	/	82.1*	-3.0	5.5[16.7 µM]	/	13.5
N#C[C@H]1[C@@H](c2ccc(C#CC3CCCCC3)cc2)[C@H](CO)N1S(=O)(=O)c1ccccc1	8.0	26.7	2.8	-12.0[16.7 µM]	-10.5	9.3
O=C(CSc1nc2ccccc2c(=O)n1-c1ccccc1F)Nc1ccc2c(c1)CCC2	31.4*	28.5	-0.8	19.7	1.5	9.2
Cc1ccccc1-c1ccc([C@@H]2[C@@H](CO)N3CCCCN(S(C)(=O)=O)C[C@@H]23)cc1	/	18.6	-5.3	/	-1.1	-2.6
O=C(C[C@H]1C=C[C@H](NC(=O)C2CCOCC2)[C@H](CO)O1)Nc1ccccc1	/	/	0.4	/	8.2	-0.9
Cc1ccc(S(=O)(=O)N(C)C[C@@H]2Oc3ccc(NC(=O)Nc4ccc5c(c4)OCO5)cc3CC(=O)N([C@@H](C)CO)C[C@@H]2C)cc1	/	52.5	0.2	-137.4[16.7 µM]	-7.3	63.4*
CN(CC(=O)Nc1ccc(Cl)c(C(F)(F)F)c1)C(=O)CCN1C(=O)C2CCCCC2C1=O (stereo unspecified)	-4.5	7.0	10.3*	16.3	/	1.9
CCOC(=O)CN(C(=O)CSc1nnc(Cc2ccccc2)n1-c1ccc(C)cc1)c1ccccc1	/	/	/	/	-42.8	/
CNC(=O)C[C@H]1CC[C@H]2[C@@H](COc3ccc(NC(=O)CN(C)C)cc3C(=O)N2C)O1	-10.7	/	/	/	/	/
SMILES	FN deposit inh	PAX8 inh HTS	F508del corr	Env fusion inh	PGC1a acetyl inh	EWS-Fli block
COC1=CC(=O)c2ccccc2C1=O	/	/	/	/	21.6	/
CC(NC(=O)CSc1nc2sc3c(c2c(=O)n1-c1ccccc1)CCCC3)c1ccccc1 (stereo unspecified)	8.6	/	/	103.1*	-18.1	/
C[C@@H]1CN([C@@H](C)CO)C(=O)c2cc(NC(=O)C3CCCCC3)ccc2O[C@@H](C)CCCCO[C@H]1CN(C)Cc1ccc(C(F)(F)F)cc1	/	25.6	5.3	20.9[16.7 µM]	2.5	9.1
COc1cccc(NC(=O)c2ccccc2-c2ccccc2C(=O)O)c1	-4.0	12.7	-0.1	0.2	81.3*	17.5
CC(C)C[C@H](NC(=O)c1[nH]cnc1C(=O)N[C@@H](Cc1ccccc1)C(=O)OCc1ccccc1)C(=O)OC(C)(C)C	-2.7	2.9	-0.1	44.4	3.2	9.4
COc1nn(-c2ccccc2)c(=O)c(Cl)c1Cl	12.3	117.2*	-2.5	-406.7	/	76.0*
O=C(Cc1csc(Nc2nc(=S)[nH]c3ccccc23)n1)NCCCN1CCN(c2ccccc2F)CC1	/	65.0*	0.5	25.1	/	43.6
Cc1ccc(S(=O)(=O)N2C[C@@H]3N[C@H](C2)[C@@H]3c2ccc(-c3cccc(C)c3)cc2)cc1	-3.6	-5.7	0.4	/	-65.9	-2.1
O=C(C1CCC1)N1CCN(c2ccnc3cc(Cl)ccc23)CC1	2.8	7.0	-1.6	19.5	/	3.1
O=C(C[C@H]1C=C[C@H](NC(=O)c2ccncc2)[C@H](CO)O1)Nc1ccc(-c2ccccc2)cc1	/	/	0.2	/	2.8	/
[O-][N+]1=c2ccc(Nc3ccccc3)cc2=NC12CCCCC2	11.9	10.5	/	20.7	/	/
COC(=O)[C@]12C[C@H](CC(=O)NCc3cccc(C(F)(F)F)c3)C(=O)N(CCC3=CCCCC3)C1=C[C@H](C(C)(C)C)O[C@@H]2C	0.8	2.2	-1.9	101.3*	/	4.5
O=C(Nc1ccc(F)cc1)N1CCCCN2[C@H](CO)[C@@H](c3ccc(C4=CCCCC4)cc3)[C@H]2C1	/	73.6*	0.1	/	2.7	?
O=C(Cc1ccccc1)Nc1cccnc1	/	4.4	0.1	7.7	/	10.6
O=S1(=O)N[C@H](Cc2ccccc2)COc2cccc(N3CCCC3)c21	5.1	15.8	-1.2	-20.7	/	-0.6
CC(=O)Nc1ccc(-c2csc(NC(=O)CCNC(=O)c3ccco3)n2)cc1	-1.8	/	-3.6	9.1	-27.7	2.3
O=c1c2cccnc2n(-c2ccccc2)n1Cc1ccc(Cl)cc1	0.1	-2.2	-3.3	30.2	101.0*	-0.7
COc1ccc(C(=O)O)cc1S(=O)(=O)Nc1cc(C(F)(F)F)ccc1N1CCCCC1	-1.1	-29.7	-1.4	-6.8	-2.6	-3.2
COc1ccc2c3c(n(C)c2c1)[C@@H](CO)N(CC1CC1)CC31CN(C(=O)Nc2ccccc2)C1	/	-5.6	-5.7	/	/	-11.0
C[C@@H]1CN([C@@H](C)CO)S(=O)(=O)c2ccc(C#Cc3ccncc3)cc2O[C@H]1CN(C)C(=O)Nc1ccc2c(c1)OCO2	/	103.1*	2.7	/	2.3	71.4*
